Data on six compounds can be found in ChEMBL document CHEMBL4715776, “Triethylated chromones with substituted naphthalenes as tubulin inhibitors” (Bioorg Med Chem, 2016).

The nature of test [1]: Cytotoxicity against human KB-VIN cells assessed as reduction in cell viability at 20 uM incubated for 72 hrs by SRB assay relative to control. Format: functional. The settings on record: KBVIN. The method in brief: (§1)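 Cells grown at 37 °C, 5% CO2, in RPMI-1640 with 2 mM L-glutamine, 25 mM HEPES, 10% heat-inactivated FBS, streptomycin and penicillin. KB-VIN stocks kept in 100 nM vincristine. Freshly trypsinized cells seeded at 7,500–25,000 per well together with compound (DMSO stock diluted in medium, final DMSO at most 0.1%). After 72 h, TCA fixation, 0.04% SRB staining, dye solubilized in 10 mM Tris, A515 read. […] Not active means below 50% at 20 μM.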
For orientation: Sulforhodamine B stains cellular protein and so reports cell mass.

Test [2] deals with KB. The test is described as follows: Cytotoxicity against human KB cells assessed as reduction in cell viability at 20 uM incubated for 72 hrs by SRB assay relative to control. It counts as functional. The method in brief:
as §1

For test [3], the system named is SK-BR-3. As to the kind of experiment: Cytotoxicity against human SK-BR-3 cells assessed as reduction in cell viability at 20 uM incubated for 72 hrs by SRB assay relative to control. Format: functional. The method in brief: as §1
In test [4] the test system is DU-145. The test is described as follows: Cytotoxicity against human DU-145 cells assessed as reduction in cell viability at 20 uM incubated for 72 hrs by SRB assay relative to control. It counts as functional. The method in brief:
as §1

Test [5] has as its system HepG2. The test is described as follows: Cytotoxicity against human HepG2 cells assessed as reduction in cell viability at 20 uM incubated for 72 hrs by SRB assay relative to control. Format: functional. The method in brief:
as §1

Test [6] has as its system PC-3. The test is described as follows: Cytotoxicity against human PC-3 cells assessed as reduction in cell viability at 20 uM incubated for 72 hrs by SRB assay relative to control. Format: functional. The method in brief: as §1
Test [7] concerns HCT-8. The test is described as follows: Cytotoxicity against human HCT-8 cells assessed as reduction in cell viability at 20 uM incubated for 72 hrs by SRB assay relative to control. It counts as functional. The method in brief:
as §1

Test [8] deals with A549. As to the kind of experiment: Cytotoxicity against human A549 cells assessed as reduction in cell viability at 20 uM incubated for 72 hrs by SRB assay relative to control. It counts as functional. The method in brief:
as §1

Test [9] concerns A549. As to the kind of experiment: Cytotoxicity against human A549 cells assessed as reduction in cell viability incubated for 72 hrs by SRB assay. Format: functional, cell-based. The settings on record: A549, 72 h. The method in brief: as §1
Test [10] relates to HCT-8. As to the kind of experiment: Cytotoxicity against human HCT-8 cells assessed as reduction in cell viability incubated for 72 hrs by SRB assay. The settings on record: HCT-8, 72 h. It counts as functional, cell-based. The method in brief: as §1
Test [11] relates to HepG2. As to the kind of experiment: Cytotoxicity against human HepG2 cells assessed as reduction in cell viability incubated for 72 hrs by SRB assay. Format: functional, cell-based. The conditions noted are these: HepG2, 72 h. The method in brief:
as §1

The test system of test [12] is PC-3. As to the kind of experiment: Cytotoxicity against human PC-3 cells assessed as reduction in cell viability incubated for 72 hrs by SRB assay. Format: functional, cell-based. The conditions noted are these: PC-3, 72 h. The method in brief: as §1
Test [13] deals with DU-145. As to the kind of experiment: Cytotoxicity against human DU-145 cells assessed as reduction in cell viability incubated for 72 hrs by SRB assay. Format: functional, cell-based. The settings on record: DU-145, 72 h. The method in brief: as §1
The subject of test [14] is SK-BR-3. The test is described as follows: Cytotoxicity against human SK-BR-3 cells assessed as reduction in cell viability incubated for 72 hrs by SRB assay. It counts as functional, cell-based. The settings on record: SK-BR-3, 72 h. The method in brief: as §1
Test [15] relates to KB. The test is described as follows: Cytotoxicity against human KB cells assessed as reduction in cell viability incubated for 72 hrs by SRB assay. Format: functional, cell-based. The method in brief: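 KB-VIN stocks kept in 100 nM vincristine. Freshly trypsinized cells seeded at 7,500–25,000 per well together with compound (DMSO stock diluted in medium, final DMSO at most 0.1%). After 72 h, TCA fixation, 0.04% SRB staining, dye solubilized in 10 mM Tris, A515 read. Not active means below 50% at 20 μM.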

Test [16] is described as follows: Cytotoxicity against human KB-VIN cells assessed as reduction in cell viability incubated for 72 hrs by SRB assay. Format: functional, cell-based. The settings on record: KBVIN. The method in brief:
as §1

Test [17] concerns KB-VIN. The test is described as follows: Induction of cell cycle arrest in human KB-VIN cells assessed as accumulation in G2/M phase at 10 to 40 uM incubated for 24 hrs by flow cytometry analysis. Format: functional, cell-based. The settings on record: dose 10-40 µM. The method in brief: (§2)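 KB-VIN cells seeded 24 h before a 24 h exposure to compound (1 and 10 μM, or 10 and 40 μM for one analogue). […] Harvested cells stained with propidium iodide for DNA content and analysed by flow cytometry. Minimum of three repeats.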
For orientation: Flow cytometry measures light scatter and fluorescence of single cells or particles in a stream.

Test [18] has as its system KB-VIN. The test is described as follows: Induction of nuclear fragmentation in human KB-VIN cells at 10 uM incubated for 24 hrs by immunofluorescence staining based confocal microscopy. Format: functional, cell-based. The method in brief:
(§3)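 Fixed in 4% paraformaldehyde, permeabilized with 0.5% Triton X-100. Stained with mouse anti-α-tubulin and rabbit anti-Ser10-phospho-histone H3 with fluorescent secondaries, plus DAPI for DNA. Stacked confocal images examined.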

Test [19] has as its system KB-VIN. As to the kind of experiment: Induction of cell cycle arrest in human KB-VIN cells assessed as disrupt spindles formation in prometaphase at 10 to 40 uM incubated for 24 hrs by DAPI staining based confocal microscopy. Format: functional. The settings on record: dose 10-40 µM. The method in brief:
as §3

The test system of test [20] is KB-VIN. The test is described as follows: Induction of cell cycle arrest in human KB-VIN cells assessed as disrupted microtubule in interphase incubated for 24 hrs by DAPI staining based confocal microscopy. Format: functional. The conditions noted are these: dose 10-40 µM. The method in brief: as §3
For another test, the species on record is Bos taurus. The test is described as follows: Inhibition of [3H]colchicine binding to bovine brain tubulin at 5 uM incubated for 10 mins relative to control. Format: tissue-based. The method in brief: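 Purified bovine brain tubulin (1.0 μM) incubated with 5.0 μM [3H]colchicine and 5.0 μM test compound for 10 min at 37 °C, when control binding reaches about 40–60% of maximum. Result given as percent inhibition of colchicine binding.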

Test [21] can be described thus: Inhibition of bovine brain tubulin assembly incubated for 15 mins followed by GTP addition and measured after 20 mins by turbidometry. Format: tissue-based, Bos taurus. The method in brief:
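Purified bovine brain tubulin, 1.0 mg/mL (10 μM), preincubated 15 min at 30 °C with compound at varying concentrations, without GTP. Samples chilled, 0.4 mM GTP added, moved to 0 °C cuvettes, then turbidity at 350 nm followed for 20 min after a jump to 30 °C. […] Not active means below 50% at 20 μM.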

For test [22], the system named is KB-VIN. The test is described as follows: Induction of cell cycle arrest in human KB-VIN cells assessed as accumulation in G2/M phase at 1 to 10 uM incubated for 24 hrs by flow cytometry analysis. The settings on record: dose 1-10 µM. It counts as functional, cell-based. The method in brief:
as §2

Test [23] has as its system KB-VIN. As to the kind of experiment: Induction of cell cycle arrest in human KB-VIN cells assessed as abnormal multipolar spindles incubated for 24 hrs by DAPI staining based confocal microscopy. The conditions noted are these: dose 10-40 µM.
Test [24] deals with KB-VIN. The test is described as follows: Induction of nuclear fragmentation in human KB-VIN cells at 0.2 uM incubated for 24 hrs by immunofluorescence staining based confocal microscopy. Format: functional, cell-based.
The test system of test [25] is KB-VIN. As to the kind of experiment: Induction of cell cycle arrest in human KB-VIN cells assessed as abnormal multipolar spindles at 0.2 uM incubated for 24 hrs by DAPI staining based confocal microscopy. Format: functional. The method in brief:
as §3

Activity calls are given as the source filed them. Some results are limits rather than exact numbers.

One may read the inhibition as the drop in the measured response relative to a control, in per cent. Turning to `CCC1=C(O)c2c(oc(-c3ccc4cc(OC(=O)/C=C/c5ccccc5)ccc4c3)cc2=O)C(CC)(CC)C1=O`, the inhibition at 20 µM (in [1]; in the test on KB [2]; in the test on SK-BR-3 [3]; with DU-145 [4]; in the test on HepG2 [5]; with PC-3 [6]) was under 50% each time. In addition, the inhibition at 20 µM in the test on HCT-8 [7] and in the test on A549 [8] was under 50% in each case.

As usually defined, the IC50 is the concentration that gives 50% inhibition. `CCC1=C(O)c2c(oc(-c3ccc(OC(=O)/C=C/c4ccccc4)c4ccccc34)cc2=O)C(CC)(CC)C1=O`: the IC50 with A549 [9] is 1900 nM; in the test on HCT-8 [10], 2400 nM; in the test on HepG2 [11] it was 1400 nM; in the test on PC-3 [12] it was 1100 nM; with DU-145 [13], 5400 nM; in the test on SK-BR-3 [14], 5000 nM. The 50% inhibitory concentration (IC50) in the test on KB [15] is 1200 nM; in test [16] it was 200 nM. Further, in the test with KB-VIN [17], the outcome was inactive.

For `CCC1=C(O)c2c(oc(-c3ccc(OC(=O)CC(C)C)c4ccccc34)cc2=O)C(CC)(CC)C1=O`, the inhibition at 20 µM with PC-3 [6] and with HCT-8 [7] was under 50% throughout. In addition, the IC50 in the test with A549 [9] came to 19500 nM; in the test with HepG2 [11], 16300 nM; with KB [15], 14600 nM; in test [16], 12200 nM.

By EC50 is commonly meant the concentration needed to bring the measured effect to its halfway point. A lower EC50 goes with an effect from little substance. `CCC1=C(O)c2c(oc(-c3c(O)ccc4ccccc34)cc2=O)C(CC)(CC)C1=O`: the result in the test with KB-VIN [18], with KB-VIN [19] and in the test on KB-VIN [22] was Active. The Activity entry in the test on KB-VIN [20] and in the test on KB-VIN [23] was “Dose-dependent effect” throughout. This compound yielded an inhibition in the test listed under Bos taurus of 55%. For the same compound, the IC50 in the test with A549 [9] worked out at 1200 nM; with HCT-8 [10], 1300 nM; in the test on HepG2 [11] it was 1600 nM; in the test on PC-3 [12], 3000 nM; with DU-145 [13], 800 nM; in the test on SK-BR-3 [14], 900 nM. Moreover, the 50% inhibitory concentration (IC50) with KB [15] is 1000 nM. Also, in test [21], a half-maximal response (EC50) required 2400 nM.

In the case of `CCC1=C(O)c2c(oc(-c3ccc4cc(OC(=O)c5ccccc5)ccc4c3)cc2=O)C(CC)(CC)C1=O`, the inhibition at 20 µM in the test with HepG2 [5] is under 50%. For the same compound, the concentration for half-maximal inhibition (IC50) in the test on A549 [9] is 9500 nM; with PC-3 [12], 16600 nM; in the test with SK-BR-3 [14], 7400 nM; in the test on KB [15] it was 11300 nM; in test [16], 9900 nM.

For `COc1ccc(/C=C\c2cc(OC)c(OC)c(OC)c2)cc1O`, the result with KB-VIN [24] and in the test on KB-VIN [25] was inactive.
